Measured values taken from ChEMBL document CHEMBL4190374, “Structure-Function Evaluation of Imidazopyridine Derivatives Selective for δ-Subunit-Containing γ-Aminobutyric Acid Type A (GABAA) Receptors” (J Med Chem, 2018).

Legend:
[1] = molecular target: Gamma-aminobutyric acid receptor subunit alpha-6/beta-3 (Rattus norvegicus, UniProt P30191+P63079); assay: Displacement of [3H]EBOB from rat GABA-A receptor alpha6beta3 expressed in HEK293 cell membranes after 90 mins by liquid scintillation counting analysis
In short: (§1)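 Crude membranes from HEK 293 cells transiently Ca-phosphate-transfected with rat subunit cDNAs, harvested at 48 h. Membranes (150-200 µg protein) incubated with 3 nM [3H]EBOB in 50 mM Tris/citrate pH 7.3 plus 0.2 M NaCl. Compound up to 10 µM, final DMSO 0.1%, no GABA, 90 min at 21 °C. Bound radioligand collected by GF/C filtration and counted by scintillation.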

[2] = molecular target: Gamma-aminobutyric acid receptor subunit alpha-6/beta-3/gamma-2 (Rattus norvegicus, UniProt P18508+P30191+P63079); assay: Displacement of [3H]EBOB from rat GABA-A receptor alpha6beta3gamma2 expressed in HEK293 cell membranes after 90 mins by liquid scintillation counting analysis; in short: as §1
[3] = molecular target: Gamma-aminobutyric acid receptor subunit alpha-6/beta-3/delta (Rattus norvegicus, UniProt P18506+P30191+P63079); assay: Displacement of [3H]EBOB from rat GABA-A receptor alpha6beta3delta expressed in HEK293 cell membranes after 90 mins by liquid scintillation counting analysis; in short: as §1
[4] = molecular target: Gamma-aminobutyric acid receptor subunit alpha-6/beta-3 (Rattus norvegicus) (UniProt P30191+P63079); assay: Displacement of [3H]EBOB from rat GABA-A receptor alpha6beta3 expressed in HEK293 cell membranes up to 20 uM after 90 mins by liquid scintillation counting analysis relative to control
[5] = molecular target: Gamma-aminobutyric acid receptor subunit alpha-6/beta-3/gamma-2 (Rattus norvegicus) (UniProt P18508+P30191+P63079); assay: Displacement of [3H]EBOB from rat GABA-A receptor alpha6beta3gamma2 expressed in HEK293 cell membranes up to 20 uM after 90 mins by liquid scintillation counting analysis relative to control
[6] = molecular target: Gamma-aminobutyric acid receptor subunit alpha-6/beta-3/delta (Rattus norvegicus) (UniProt P18506+P30191+P63079); assay: Displacement of [3H]EBOB from rat GABA-A receptor alpha6beta3delta expressed in HEK293 cell membranes up to 20 uM after 90 mins by liquid scintillation counting analysis relative to control

Sequence of Gamma-aminobutyric acid receptor subunit alpha-6/beta-3 (P30191 whole entry): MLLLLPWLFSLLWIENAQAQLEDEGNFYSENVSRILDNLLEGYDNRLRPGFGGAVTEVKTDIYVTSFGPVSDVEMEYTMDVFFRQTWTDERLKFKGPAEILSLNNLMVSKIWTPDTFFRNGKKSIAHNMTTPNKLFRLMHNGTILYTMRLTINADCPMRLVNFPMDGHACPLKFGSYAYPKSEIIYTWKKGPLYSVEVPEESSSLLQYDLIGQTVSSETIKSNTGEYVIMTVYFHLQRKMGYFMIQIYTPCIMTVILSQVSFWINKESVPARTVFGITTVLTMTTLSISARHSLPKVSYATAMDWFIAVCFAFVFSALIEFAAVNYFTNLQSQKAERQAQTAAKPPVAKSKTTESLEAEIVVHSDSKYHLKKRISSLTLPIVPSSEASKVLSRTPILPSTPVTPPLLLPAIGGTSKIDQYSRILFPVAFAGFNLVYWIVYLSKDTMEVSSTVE
Sequence of Gamma-aminobutyric acid receptor subunit alpha-6/beta-3 (P63079 whole entry): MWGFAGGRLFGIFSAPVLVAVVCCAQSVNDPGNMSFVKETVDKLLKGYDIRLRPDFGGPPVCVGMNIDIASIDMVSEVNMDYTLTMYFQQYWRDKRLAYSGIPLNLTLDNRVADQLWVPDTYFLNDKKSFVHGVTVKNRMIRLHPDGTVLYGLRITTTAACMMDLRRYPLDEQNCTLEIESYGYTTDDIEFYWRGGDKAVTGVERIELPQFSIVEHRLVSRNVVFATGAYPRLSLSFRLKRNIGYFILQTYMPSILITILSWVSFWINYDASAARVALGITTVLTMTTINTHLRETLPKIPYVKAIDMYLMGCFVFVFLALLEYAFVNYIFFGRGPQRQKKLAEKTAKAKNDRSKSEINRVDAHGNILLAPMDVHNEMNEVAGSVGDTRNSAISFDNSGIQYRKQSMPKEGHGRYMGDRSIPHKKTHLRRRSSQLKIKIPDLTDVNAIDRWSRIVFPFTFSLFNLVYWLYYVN
Sequence of Gamma-aminobutyric acid receptor subunit alpha-6/beta-3/gamma-2 (P18508 whole entry): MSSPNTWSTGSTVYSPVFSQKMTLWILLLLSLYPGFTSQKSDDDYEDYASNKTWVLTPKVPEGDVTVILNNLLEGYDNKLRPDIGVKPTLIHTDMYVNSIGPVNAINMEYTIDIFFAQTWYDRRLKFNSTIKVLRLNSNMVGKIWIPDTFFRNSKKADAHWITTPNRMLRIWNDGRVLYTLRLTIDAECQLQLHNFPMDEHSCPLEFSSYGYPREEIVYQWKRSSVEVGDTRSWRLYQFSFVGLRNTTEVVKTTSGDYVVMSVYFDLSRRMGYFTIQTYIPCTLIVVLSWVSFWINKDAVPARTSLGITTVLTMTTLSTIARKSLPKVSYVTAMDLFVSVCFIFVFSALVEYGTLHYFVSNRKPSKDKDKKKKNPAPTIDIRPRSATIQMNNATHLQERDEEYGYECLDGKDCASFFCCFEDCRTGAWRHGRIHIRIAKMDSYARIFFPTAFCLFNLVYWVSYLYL
Sequence of Gamma-aminobutyric acid receptor subunit alpha-6/beta-3/gamma-2 (P30191 whole entry): as the sequence (P30191 whole entry) above
Sequence of Gamma-aminobutyric acid receptor subunit alpha-6/beta-3/gamma-2 (P63079 whole entry): as the sequence (P63079 whole entry) above
Sequence of Gamma-aminobutyric acid receptor subunit alpha-6/beta-3/delta (P18506 whole entry): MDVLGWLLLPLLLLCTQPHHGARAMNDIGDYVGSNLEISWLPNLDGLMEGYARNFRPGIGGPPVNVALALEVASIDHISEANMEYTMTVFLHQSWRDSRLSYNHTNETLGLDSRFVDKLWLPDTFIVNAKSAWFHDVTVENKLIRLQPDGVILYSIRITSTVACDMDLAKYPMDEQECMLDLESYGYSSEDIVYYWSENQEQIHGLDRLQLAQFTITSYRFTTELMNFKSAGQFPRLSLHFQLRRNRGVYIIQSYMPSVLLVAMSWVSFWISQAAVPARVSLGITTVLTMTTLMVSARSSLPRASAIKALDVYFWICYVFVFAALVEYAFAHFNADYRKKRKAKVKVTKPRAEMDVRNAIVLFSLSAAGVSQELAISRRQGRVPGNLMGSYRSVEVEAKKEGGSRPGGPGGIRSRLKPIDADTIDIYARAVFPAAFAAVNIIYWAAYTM
Sequence of Gamma-aminobutyric acid receptor subunit alpha-6/beta-3/delta (P30191 whole entry): as the sequence (P30191 whole entry) above
Sequence of Gamma-aminobutyric acid receptor subunit alpha-6/beta-3/delta (P63079 whole entry): as the sequence (P63079 whole entry) above

- IC50 [1]: 16 µM
- IC50 [2]: 25 µM
- IC50 [3]: 10.1 µM
- Imax [4]: 21%
- Imax [5]: > 89%
- Imax [6]: 85%
Compound: O=C(Nc1c(-c2cccs2)nc2ccc(Br)cn12)C1CCCCC1
